Assay outcomes deposited in PubChem by The Scripps Research Institute Molecular Screening Center.
M1 ag parental: nonselective activator or artifact in parental CHO-K1 cells | Fluo-8 calcium fluorescence; scaled to maximal ATP response, vehicle zero | activation, % at 3 µM | hit rate 0.48% among 360,000; in the data active means activation above about 15%;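 further: untransfected CHO-K1 host cells lacking M1 receptor as counterscreen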
M1 PAM parental: counter-screen for M1 PAMs: effect in parental CHO-K1 cells | AID 602247 | ATP EC20, Fluo-8 calcium fluorescence; 0% at ATP EC20, 100% at ATP max | activation, % at 3 µM | hit rate 0.02% among 360,000;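 active means activation above the run cutoff, the mean activation of all test compounds plus 3 SD, cut at about 40% in these data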;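 further: peak over basal fluorescence ratio in a 140 s read after ATP addition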
CHO-K1 Ca antag: counter-screen for M1 antagonists: effect in parental CHO-K1 cells; AID 602250; inhibition, % at 3 µM; hit rate 0.6% among 360,000; ATP-induced calcium, Fluo-8 fluorescence;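 active means inhibition above a per-plate cutoff, the plate's mean sample inhibition plus 3 SD, cut at about 24% in these data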;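 further: 0% = DMSO plus EC80 ATP and 100% = DMSO alone without ATP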
CHO parental Ca: counter-screen for OX1R antagonists: effect in parental CHO cells. inhibition, % at 5.6 µM. AID 463079. hit rate 0.63% among 330,000. parental CHO-K1, ATP-induced calcium, Fluo-8 fluorescence;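 active means inhibition above that plate's mean sample inhibition plus 3 SD, cut at about 26% in these data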;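 further: 0% = ATP-challenged DMSO wells and 100% = DMSO wells without ATP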
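Test system: untransfected parental CHO cell line; also added: ATP stimulus; dosing: 5.6 µM, single dose; signal: calcium-sensitive Fluo-8 fluorescence; measure: percent inhibition of ATP-evoked calcium rise, normalized to controls; benchmarks: low control ATP plus DMSO, high control DMSO only; replication: one well per compound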
OX1R antag-1: antagonists of human orexin 1 receptor | O43613 | CHO/OX1R cells, Fluo-8 calcium fluorescence, orexin A | inhibition, % at 5 µM | hit rate 0.43% among 330,000;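 active means inhibition above its plate's threshold, mean inhibition of all tested compounds on the plate plus 3 SD, cut at about 37% in these data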;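 further: 0% = orexin A challenge wells and 100% = SB-334867-A antagonist wells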
Target sequence (O43613 whole entry, looked up): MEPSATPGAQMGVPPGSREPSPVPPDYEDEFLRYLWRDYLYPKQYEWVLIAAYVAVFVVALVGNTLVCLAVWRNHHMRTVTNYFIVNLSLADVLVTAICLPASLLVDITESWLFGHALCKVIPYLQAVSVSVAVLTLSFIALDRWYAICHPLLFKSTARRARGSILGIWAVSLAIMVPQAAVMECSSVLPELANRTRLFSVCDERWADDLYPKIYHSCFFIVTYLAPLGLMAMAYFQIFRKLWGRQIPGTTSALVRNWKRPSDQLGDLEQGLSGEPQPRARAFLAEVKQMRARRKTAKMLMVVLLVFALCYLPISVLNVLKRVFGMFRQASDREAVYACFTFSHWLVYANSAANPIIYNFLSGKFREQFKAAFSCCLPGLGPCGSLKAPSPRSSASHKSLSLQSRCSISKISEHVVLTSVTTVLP
OX1R antag-2: antagonists of human orexin 1 receptor (OX1R); hit rate 1.8% among 330,000; OX1R-expressing cells, FRET antagonist read-out; O43613; inhibition, % at 6.6 µM; in the data active means inhibition mostly above about 38%, no sharp cut-off; inactive means mostly below about 40%;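 further: 0% = agonist challenge alone and 100% = reference antagonist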
* marks the source's active call; other numbers are inactive results. Compounds with a hit are over-represented: about 2.9% of the library has one in this group of screens.

What do the screens show for `Cc1noc(C)c1COc1ccc(C(=O)OCc2nnc(-c3ccc(Cl)cc3)o2)cc1`?
M1 ag parental: 7; M1 PAM parental: 14; CHO-K1 Ca antag: 4; CHO parental Ca: 35*; OX1R antag-1: 54*; OX1R antag-2: 39

What do the screens show for `CC(C)C(=O)N1CCN(c2ccc(NC(=O)c3ccc([N+](=O)[O-])o3)cc2)CC1`?
M1 ag parental: 8; M1 PAM parental: 19; CHO-K1 Ca antag: -4; CHO parental Ca: -2; OX1R antag-1: -9; OX1R antag-2: 46*

How did COc1ccccc1CNC(=O)CSc1ccc(-c2cccc([N+](=O)[O-])c2)nn1 do in these assays?
M1 ag parental: 0; M1 PAM parental: 20; CHO-K1 Ca antag: -7; CHO parental Ca: -8; OX1R antag-1: -29; OX1R antag-2: 17

How did O=C(O)c1ccccc1Nc1ccc2nonc2c1[N+](=O)[O-] do in these assays?
M1 ag parental: 0; M1 PAM parental: 17; CHO-K1 Ca antag: -13

Results for COc1ccc(OC)c(NC(=O)C2CCCN(S(=O)(=O)c3cccc4cccnc34)C2)c1 (centres undefined) ?
M1 ag parental: 5; M1 PAM parental: -7; CHO-K1 Ca antag: 11; CHO parental Ca: -21; OX1R antag-1: -7; OX1R antag-2: 74*

What do the screens show for `Cn1c(=O)c(N)c2c3c(c(Br)ccc31)C(=O)c1ccccc1-2`?
M1 ag parental: 32*; M1 PAM parental: 14; CHO-K1 Ca antag: 1; CHO parental Ca: -10; OX1R antag-1: -5; OX1R antag-2: 21

Results for CN(Cc1cccs1)C(=O)CNC(=O)c1ccco1 ?
M1 ag parental: 1; M1 PAM parental: -8; CHO-K1 Ca antag: 1; CHO parental Ca: 0; OX1R antag-1: -15; OX1R antag-2: 8

Results for CC1(c2ccc([N+](=O)[O-])cc2)Nc2ccccc2S1 (centres undefined) ?
M1 ag parental: 15*; M1 PAM parental: 1; CHO-K1 Ca antag: 13; CHO parental Ca: -6; OX1R antag-1: -14; OX1R antag-2: 4

Results for N#CCCC(CCC#N)(CCC#N)c1cc[n+](CCc2ccccn2)cc1 ?
M1 ag parental: 1; M1 PAM parental: 3; CHO-K1 Ca antag: -7; CHO parental Ca: -10; OX1R antag-1: -14; OX1R antag-2: 13

Results for COCCNC(=O)C(c1ccc(C)cc1)N(Cc1ccco1)C(=O)CCC(=O)Nc1ccccn1 (centres undefined) ?
M1 ag parental: 1; M1 PAM parental: 0; CHO-K1 Ca antag: -13; CHO parental Ca: -3; OX1R antag-1: 3; OX1R antag-2: 56*

How did COCC(=O)N1CCC(Oc2ccc(C(=O)N3C[C@H]4CC[C@H]3C4)cc2)CC1 do in these assays?
M1 ag parental: 0; M1 PAM parental: -2; CHO-K1 Ca antag: -9; CHO parental Ca: -1; OX1R antag-1: -1; OX1R antag-2: 8

How did N#C/C(=C\c1c(F)cccc1Cl)c1nn(-c2ccccc2)c(-n2cccc2)c1C#N do in these assays?
M1 ag parental: 1; M1 PAM parental: 16; CHO-K1 Ca antag: -4; CHO parental Ca: -19; OX1R antag-1: -14; OX1R antag-2: 36*

Results for S=c1nc2ccccc2c2nc(-c3ccccc3)[nH]n12 ?
M1 ag parental: 2; M1 PAM parental: 11; CHO-K1 Ca antag: -11; CHO parental Ca: -6; OX1R antag-1: -4; OX1R antag-2: 65*

How did CCc1nc2ccc(C(=O)N3CCN(S(=O)(=O)CC)CC3)cn2c1N(C)Cc1cccs1 do in these assays?
M1 ag parental: 2; M1 PAM parental: 4; CHO-K1 Ca antag: -1

What do the screens show for `CC[C@]12c3[nH]c4cc(-c5ccco5)ccc4c3CCN1C(=O)[C@@H](CC(=O)NCCC1=CCCCC1)C[C@@H]2C(=O)N1CCN(C(=O)c2ccco2)CC1`?
M1 ag parental: 0; M1 PAM parental: 1; CHO-K1 Ca antag: 3; CHO parental Ca: -21; OX1R antag-1: 45; OX1R antag-2: 43*

What do the screens show for `O=C(NC1CC1)c1cccc(NC(=O)C2CCN(S(=O)(=O)c3cccc(C(F)(F)F)c3)CC2)c1`?
M1 ag parental: 0; M1 PAM parental: -2; CHO-K1 Ca antag: -8

What do the screens show for `COc1cccc(C(=O)N2CCN(c3ccc(N4CCOCC4)nn3)CC2)c1`?
M1 ag parental: 1; M1 PAM parental: 7; CHO-K1 Ca antag: -4; CHO parental Ca: -13; OX1R antag-1: -14; OX1R antag-2: 35

Results for Fc1ccc(CNCc2ccc3c(c2)OCO3)cc1 ?
M1 ag parental: 0; M1 PAM parental: -9; CHO-K1 Ca antag: 10; CHO parental Ca: -5; OX1R antag-1: -16; OX1R antag-2: 4

Results for COc1ccc(C(=O)NCCS(=O)(=O)NCc2ccc3c(c2)OCO3)cc1 ?
M1 ag parental: 0; M1 PAM parental: -3; CHO-K1 Ca antag: 6; CHO parental Ca: -15; OX1R antag-1: -6; OX1R antag-2: -2

What do the screens show for `COc1ccc(OCC(=O)c2c(O)c3ccccc3oc2=O)cc1`?
M1 ag parental: 1; M1 PAM parental: 8; CHO-K1 Ca antag: 4; CHO parental Ca: -17; OX1R antag-1: -6; OX1R antag-2: 17

How did CCC/C(=N\NC(=O)c1ccco1)c1ccc(Cl)s1 do in these assays?
M1 ag parental: 0; M1 PAM parental: 2; CHO-K1 Ca antag: -1

How did O=C(c1cc(-c2cccs2)nn1-c1ccccc1)N1CCN(S(=O)(=O)c2ccccc2)CC1 do in these assays?
M1 ag parental: 4; M1 PAM parental: -2; CHO-K1 Ca antag: 2; CHO parental Ca: -10; OX1R antag-1: -30; OX1R antag-2: 12

How did CN(c1ccccc1)S(=O)(=O)c1ccc(NC(=O)c2ccccc2)cc1 do in these assays?
M1 ag parental: 2; M1 PAM parental: -9; CHO-K1 Ca antag: 8; CHO parental Ca: -7; OX1R antag-1: -3; OX1R antag-2: 8

Results for Cc1ccc(C(=O)Oc2ccccc2N2CCOCC2)cc1 ?
M1 ag parental: 20*; M1 PAM parental: 8; CHO-K1 Ca antag: -4; CHO parental Ca: -19; OX1R antag-1: 0; OX1R antag-2: 3

What do the screens show for `COc1cc(/C=C2\CC/C(=C\c3cc(OC)c(O)c(OC)c3)C2=O)cc(OC)c1O`?
M1 ag parental: 3; M1 PAM parental: 16; CHO-K1 Ca antag: 6; CHO parental Ca: -21; OX1R antag-1: 13; OX1R antag-2: 90*

Results for CN1C(=O)/C(=C/c2ccc(OCc3ccc(F)cc3)cc2)NC1=S ?
M1 ag parental: 7; M1 PAM parental: -25; CHO-K1 Ca antag: 1; CHO parental Ca: 9; OX1R antag-1: -17; OX1R antag-2: 7

What do the screens show for `CC(C)C[C@@H](CN)NC(=O)c1nc[nH]c1C(=O)N[C@@H](CC(C)C)C(=O)CNC[C@H](C)NC(=O)c1nc[nH]c1C(=O)N[C@@H](CC(C)C)C(=O)O`?
M1 ag parental: -1; M1 PAM parental: -10; CHO-K1 Ca antag: 17
